Source: PubChem BioAssay (several laboratories)
S1P4 ag: S1P4 receptor agonists, primary screen, cell-based; S1P4-expressing cell line, agonist reporter assay; activation, % at 4.98 µM; hit rate 0.35% among 220,000; in the data active means activation above about 11%;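 further: 0% = DMSO vehicle and 100% = reference agonist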
S1P4 antag: S1P4 receptor antagonists, primary screen, cell-based | Sphingosine 1-phosphate receptor 4 (Homo sapiens), O95977 | S1P4-expressing cells, antagonist mode, reporter read-out | inhibition, % at 4.98 µM | hit rate 0.26% among 220,000; in the data active means inhibition above about 29%;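 further: 0% = wells stimulated with agonist and 100% = vehicle wells without agonist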
Pf gamet viab: late stage P. falciparum gametocyte viability inhibitors, primary screen, ATP luminescence, HTS | P. falciparum stage V gametocytes, 24 h | inhibition, % at 10.9 µM | hit rate 0.065% among 150,000;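 active means inhibition above the mean plus 3 SD of compounds within the control limits, set per campaign, cut at about 38% in these data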;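 further: 0% = DMSO wells and 100% = medium only without gametocytes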
S1P3 antag: S1P3 receptor antagonists, primary screen, cell-based | CHO S1P3 NFAT-BLA reporter, FRET fluorescence, antagonist mode | inhibition, % at 4.98 µM | hit rate 0.27% among 170,000;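 active means inhibition above the plate cutoff, the mean inhibition of test wells on that plate plus 3 SD, cut at about 28% in these data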;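 further: cells challenged with S1P at its EC80 of 0.8 µM; blue over green emission ratio from cleaved BLA substrate after 4 h stimulation; 0% = S1P-stimulated wells and 100% = unstimulated DMSO-only wells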
Biofilm kill mix: clotrimazole potentiators killing C. albicans biofilm, primary screen, 4-compound mixtures; AID 1242, 2008; hit rate 0.02% among 120,000; inhibition, % at 7.6 µM; C. albicans biofilm persisters + clotrimazole, fluorescence viability; primary screen in compound mixtures of four per well;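 further: compounds exposed to preformed 24 h biofilms for 48 h; 0% = untreated biofilm control and 100% = clotrimazole plus chlorhexidine kill blank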
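Test system: C. albicans CAF4-2 wild-type biofilms; buffer or medium: RPMI/MOPS medium, pH 7.0; schedule: 24 h biofilm formation, then 48 h compound exposure, 37 °C; detection: Alamar Blue fluorescence; measure: percent inhibition of biofilm viability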
S1P4 agonist cf: S1P4 receptor agonists, retest, confirmation, cell-based, high throughput. activation, % at 4.98 µM. hit rate 7% among 740. shares compounds with S1P4 ag. S1P4 agonist cell-based reporter assay; in the data active means activation above about 12%;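 further: 0% = vehicle and 100% = full reference agonist response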
S1P1 ag: S1P1 receptor agonists, human, counter-screen for S1P4 agonist project, cell-based; shares compounds with S1P4 ag; S1P1 agonist cell-based assay, activation; activation, % at 4.98 µM; hit rate 4% among 740; in the data active means activation above about 21%;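 further: 0% = vehicle wells and 100% = reference agonist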
Target sequence (P21453 whole entry, looked up): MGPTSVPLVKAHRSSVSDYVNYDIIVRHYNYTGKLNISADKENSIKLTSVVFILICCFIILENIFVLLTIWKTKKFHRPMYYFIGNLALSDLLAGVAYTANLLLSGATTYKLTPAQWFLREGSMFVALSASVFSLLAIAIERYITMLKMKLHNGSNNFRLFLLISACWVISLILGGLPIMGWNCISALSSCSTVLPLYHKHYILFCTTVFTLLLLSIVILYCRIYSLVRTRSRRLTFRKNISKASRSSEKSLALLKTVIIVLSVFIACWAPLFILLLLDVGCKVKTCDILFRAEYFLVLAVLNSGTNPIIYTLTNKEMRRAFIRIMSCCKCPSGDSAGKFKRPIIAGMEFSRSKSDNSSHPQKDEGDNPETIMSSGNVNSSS
Numbers without * were called inactive; / = no result shown. A selection: hits, their analogues and other compounds. The true share with any hit is near 0.77%.

SMILES	S1P4 ag	S1P4 antag	Pf gamet viab	S1P3 antag	Biofilm kill mix	S1P4 agonist cf	S1P1 ag
COC(=O)C(C)(C)ONC(=O)Nc1ccccc1	194*	5	9	-27	12	-2	-3
CN(C#N)c1nc(Cl)nc(Nc2cccc(Cl)c2)n1	1	2	14	-10	7	/	/
CC(=O)NCCCc1nc2ccccc2n1Cc1c(F)cccc1Cl	52*	-10	12	3	-10	-2	-6
CC(C)(C)c1ccc(OCC(=O)Nc2ccc3c4c(cccc24)C(=O)NC3=O)cc1	19*	-11	27	-7	11	1	-4
Cc1cccc(C)c1N(CC(=O)N1CCN(c2ccccc2F)CC1)S(C)(=O)=O	0	4	1	-9	13	/	/
CCCCn1c(SCC(N)=O)nc2ccc(N3CCOCC3)cc2c1=O	-3	1	7	/	/	/	/
N#Cc1cnn2ccc(-c3cc(N4CCOCC4)ccc3[N+](=O)[O-])nc12	14*	-10	21	17	7	-2	3
COc1ccc(/C=C2\Cc3ccccc3C2=O)cc1OC	0	6	/	-10	17	/	/
Cc1ccc2nc3c(cc(C(=O)NCC4CCCO4)c(=N)n3CCCOC(C)C)c(=O)n2c1 (stereo not given)	7	-21	/	-21	/	/	/
N=C1c2ccccc2CN1c1ccc(N2CCOCC2)c(S(=O)(=O)Nc2ccc(Cl)cc2)c1	-2	7	-23	-1	9	/	/
Brc1ccc(-c2nnc(Cc3ccccc3)o2)cc1	1	1	-5	12	18	/	/
CCn1cc(/C=C/C(=O)Nc2c(C)nn(Cc3ccccc3C)c2C)cn1	20*	-19	4	-3	14	-1	3
N=c1c(C(=O)NCc2ccccc2)cc2c(=O)n3ccccc3nc2n1CCCN1CCOCC1	/	/	-12	-43	/	/	/
C/C(=N\NC(=O)C1COc2ccccc2O1)c1ccc(N2CCOCC2)cc1 (stereo not given)	-1	-2	-3	-8	-10	/	/
CN(C)C(=O)[C@H]1C[C@H]1[C@@H](O)[C@H](CO)NC(=O)[C@H](Cc1ccccc1)NC(=O)OC(C)(C)C	/	/	-2	/	/	/	/
Cc1cc(C2=NNC(=NC3CC3)SC2)c(C)n1-c1c(C)n(C)n(-c2ccccc2)c1=O	15*	-9	12	2	-3	-2	-2
CCC(=O)N1N=C(c2cccs2)CC1c1ccc(OC)cc1 (stereo not given)	/	/	-16	/	/	/	/
CCOc1ccc(N=c2oc3cc(O)ccc3cc2C(=O)NCC2CCCO2)cc1 (stereo not given)	5	-10	/	/	/	/	/
O=C(NC12CC3CC(CC(C3)C1)C2)c1ccc([N+](=O)[O-])o1	/	/	9	/	/	/	/
Cc1ccc(N(CC(=O)N2CCCC2)S(C)(=O)=O)c(C)c1	/	/	7	/	/	/	/
O=C(CNS(=O)(=O)c1c(Cl)cccc1Cl)OCc1csc(-c2ccccc2)n1	0	-20	12	-3	13	/	/
C=CCNC(=O)c1ccc(OC)cc1	15*	-2	/	-16	24	-1	4
CCC1Nc2ncnc(N3CCN(c4ccccc4)CC3)c2N(Cc2ccc(Br)cc2)C1=O (stereo not given)	/	/	9	/	/	/	/
CC1CCN(C2(O)C(=O)Nc3ccc(Br)cc32)CC1 (stereo not given)	-3	9	9	16	10	/	/
CC(=O)Oc1ccc2cc(-c3ccccc3)c(=O)oc2c1	8	12	/	13	22	/	/
SMILES	S1P4 ag	S1P4 antag	Pf gamet viab	S1P3 antag	Biofilm kill mix	S1P4 agonist cf	S1P1 ag
CC(Nc1cccnc1)=C(C#N)C#N	12*	-8	15	-4	7	-3	15
COC(=O)c1cccc(NC(=S)NC(C)C)c1	2	-2	-3	-18	9	/	/
O=C(c1ccc(NS(=O)(=O)c2cccc3cccnc23)cc1)N1CCOCC1	0	-4	-2	3	/	/	/
O=C(COc1ccccc1)NCc1cccs1	14*	-1	/	/	/	-3	-4
CCOC(=O)C1C(c2ccc(O)c(OC)c2)NC(=S)NC1(O)C(F)(F)F (stereo not given)	1	-5	-21	-15	12	/	/
CN1CCN(C(=O)C(N)Cc2ccccc2)CC1 (stereo not given)	18*	4	-5	-7	9	-2	-1
O=C(O)c1cccc(C(=O)c2cccc(C(=O)O)c2)c1	41*	-8	10	4	-13	-3	0
O=C(COc1ccc2ccccc2c1)NNC(=O)Cc1ccccc1	13*	-2	/	4	31	-2	-1
CC(C)=CCC[C@](C)(OC1OC(COC2OCC(O)C(O)C2O)C(O)C(O)C1O)C1CC[C@]2(C)C1C(O)CC1[C@@]3(C)CCC(O[C@@H]4O[C@H](CO)C(O)C(O)C4O[C@@H]4OC(CO)C(O)C(O)C4O)C(C)(C)C3CC[C@]12C (stereo not given in full)	/	/	1	/	/	/	/
Cc1ccc(/C=N/n2c(C3CCCCC3)n[nH]c2=S)s1	21*	-10	-21	-9	12	-1	0
O=C(Cn1cncn1)N/N=C/c1ccc(Cl)cc1	1	-5	/	11	9	/	/
CC(=O)c1cc2ccc(O)cc2oc1=O	104*	-59	4	-37	18	45*	66*
O=C(NCc1ccco1)c1cc2ccc(O)cc2oc1=O	112*	-127	30	-36	/	51*	84*
O=C(CN1c2ccccc2Sc2ccccc21)NNC(=S)Nc1ccc(Cl)cc1	94*	1	-20	-5	7	-1	-4
CC(=O)Oc1ccccc1-n1c(C)nc(=O)c(-c2ccccc2)c1C	1	-17	4	-2	16	/	/
CCOc1ccccc1N=c1oc2cc(O)ccc2cc1C(=O)NCC1CCCO1 (stereo not given)	61*	-52	/	/	/	5	-1
COc1cc(C(=O)NCC(=O)N/N=C/c2ccc(OC(=O)c3ccco3)cc2)cc(OC)c1OC	21*	10	9	6	13	-2	-11
Cc1ccc(-c2n[nH]c(=S)n2/N=C/c2ccncc2)cc1	2	-16	/	-1	15	/	/
O=C(O)CSc1nnc(-c2cccc(S(=O)(=O)N3CCOCC3)c2)n1-c1cccc(Cl)c1	15*	-2	24	8	3	0	1
Cc1cc(N2CCCC(C(=O)Nc3ccc4c(c3)CCC4)C2)n2ncnc2n1 (stereo not given)	17*	12	/	9	/	-2	-5
CC(C)(C)c1ccc(C(=O)N2CCC(C(=O)NCc3ccncc3)CC2)cc1	16*	-8	/	-10	/	0	-1
CC(=O)NCCCc1nc2ccccc2n1Cc1cc(C)ccc1C	1	-2	8	12	11	/	/
CCc1ccc2c(c1)/C(=N/OC)C(=O)N2	60*	-5	/	-8	3	-2	16
O=C(O)CCC(=O)Nc1nnc(C(F)(F)F)s1	-1	-4	18	-19	/	/	/
